In ChEMBL document CHEMBL2016521, “Preparation, gram-negative antibacterial activity, and hydrolytic stability of novel siderophore-conjugated monocarbam diols” (ACS Med Chem Lett, 2011):
≈ marks a conversion by molar mass, not a printed value. Blank lines part the entries; values can stand above or below the compound they belong to.

Legend:
Klebsiella pneumoniae [1] = test: Antibacterial activity against Klebsiella pneumoniae 1000-02; type: functional
Pseudomonas aeruginosa [2] = test: Antibacterial activity against Pseudomonas aeruginosa; type: functional
Acinetobacter baumannii = test: Antibacterial activity against Acinetobacter baumannii AB-3167; type: functional
Pseudomonas aeruginosa [3] = test: Antibacterial activity against Pseudomonas aeruginosa isolate 1091-05; type: functional
Pseudomonas aeruginosa [4] = test: Antibacterial activity against imipenem-sensitive Pseudomonas aeruginosa isolate 1091-05 infected in sc dosed neutropenic-C3H/HeN mouse assessed as mouse survival administered 4 hrs post infection followed by BID dosing for two days measured on day 10; type: functional; conditions: isolate 1091-05, sc, read-out: PD50
[5] = Plasma protein binding in human; type: ADME, cell-free; conditions: read-out: PPB (converted)
Pseudomonas aeruginosa [6] = test: Antibacterial activity against imipenem-sensitive Pseudomonas aeruginosa isolate 1091-05 infected in ip dosed SF-1 mouse assessed as survival of animal administered 0.5 and 4 hrs post infected measured on day 4; type: functional; conditions: isolate 1091-05, ip, read-out: PD50
[7] = Fraction unbound in mouse plasma at 1 uM by LC-MS/MS analysis; type: ADME, cell-free
Serratia marcescens = test: Antimicrobial activity against Serratia marcescens; type: functional
[8] = system: Stenotrophomonas maltophilia; test: Antimicrobial activity against Stenotrophomonas maltophilia; type: functional
Klebsiella pneumoniae [9] = test: Antimicrobial activity against carbapenemase-producing Klebsiella pneumoniae; type: functional
[10] = Chemical stability of the compound in phosphate buffer at pH 8 assessed as drug degradation at 1 uM after 100 hrs by HPLC analysis; type: physicochemical; conditions: read-out: Drug degradation
In short: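 Hydrolytic β-lactam ring-opening was followed in aqueous buffer at pH 8.0 and 37 °C over a 100 h incubation. The read-out was percent degradation.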

Pseudomonas aeruginosa [11] = test: Antibacterial activity against Pseudomonas aeruginosa clinical isolate; type: functional
Klebsiella pneumoniae [12] = test: Antimicrobial activity against Klebsiella pneumoniae clinical isolate; type: functional
Pseudomonas aeruginosa [13] = test: Antibacterial activity against metallo-beta-lactamase producing Pseudomonas aeruginosa; type: functional
Pseudomonas aeruginosa [14] = test: Antibacterial activity against Pseudomonas aeruginosa cystic fibrosis isolate; type: functional
Escherichia coli [15] = test: Antimicrobial activity against Escherichia coli clinical isolate; type: functional
Escherichia coli [16] = test: Antimicrobial activity against CTX-M-positive extended spectrum beta-lactamase-producing Escherichia coli; type: functional
Citrobacter freundii = test: Antimicrobial activity against Citrobacter freundii; type: functional
Acinetobacter sp. = test: Antimicrobial activity against Acinetobacter sp.; type: functional
Klebsiella pneumoniae [17] = test: Antimicrobial activity against extended spectrum beta-lactamase-producing Klebsiella pneumoniae; type: functional
Klebsiella aerogenes = test: Antimicrobial activity against Enterobacter aerogenes; type: functional
Escherichia coli [18] = test: Antimicrobial activity against extended spectrum beta-lactamase-producing Escherichia coli; type: functional
[19] = Chemical stability of the compound in phosphate buffer at pH 6 at 1 uM after 24 hrs by HPLC analysis; type: physicochemical; conditions: pH 6, 24 h
In short: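 Hydrolytic stability of the β-lactam ring was measured in aqueous buffer at pH 6.0 and 37 °C.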

Pseudomonas aeruginosa [20] = test: Antibacterial activity against low inoculum imipenem-sensitive Pseudomonas aeruginosa isolate 1091-05 infected in sc dosed neutropenic-C3H/HeN mouse assessed as mouse survival administered 4 hrs post infection followed by BID dosing for two days measured on day 10; type: functional; conditions: isolate 1091-05, sc, read-out: PD50

SMILES: CC(C)(O/N=C(\C(=O)N[C@H]1CN(C(=O)[N-]S(=O)(=O)n2nc(-c3cc(=O)c(O)c[nH]3)n(C[C@H](O)CO)c2=O)C1=O)c1csc(N)n1)C(=O)[O-].[Na+].[Na+]
MIC (Klebsiella pneumoniae [1]): 0.5 µg/mL
MIC90 (Pseudomonas aeruginosa [2]): 1 µg/mL
MIC (Acinetobacter baumannii): 0.5 µg/mL
MIC (Pseudomonas aeruginosa [3]): 0.125 µg/mL
ED50 (Pseudomonas aeruginosa [4]): 18.6 mg/kg

SMILES: C[C@H](O)Cn1c(-c2cc(=O)c(O)c[nH]2)nn(S(=O)(=O)[N-]C(=O)N2C[C@H](NC(=O)/C(=N\OC(C)(C)C(=O)[O-])c3csc(N)n3)C2=O)c1=O.[Na+].[Na+]
MIC (Klebsiella pneumoniae [1]): 0.25 µg/mL
MIC90 (Pseudomonas aeruginosa [2]): 1 µg/mL
MIC (Acinetobacter baumannii): 1 µg/mL
MIC (Pseudomonas aeruginosa [3]): 0.125 µg/mL
ED50 (Pseudomonas aeruginosa [4]): 15.7 mg/kg

SMILES: Cn1c(-c2cc(=O)c(O)c[nH]2)nn(S(=O)(=O)[N-]C(=O)N2C[C@H](NC(=O)/C(=N\OC(C)(C)C(=O)[O-])c3csc(N)n3)C2=O)c1=O.[Na+].[Na+]
ED50 (Pseudomonas aeruginosa [6]): 4 mg/kg
MIC (Klebsiella pneumoniae [1]): 0.5 µg/mL
MIC90 (Pseudomonas aeruginosa [2]): 2 µg/mL
MIC (Acinetobacter baumannii): 1 µg/mL
MIC (Pseudomonas aeruginosa [3]): 0.5 µg/mL
fraction unbound at 1 µM [7]: 0.26
ED50 (Pseudomonas aeruginosa [4]): > 150 mg/kg

SMILES: C[C@@H](O)[C@H]1C(=O)N2C(C(=O)O)=C(S[C@@H]3CN[C@H](C(=O)N(C)C)C3)[C@H](C)[C@H]12 [MEROPENEM]
ED50 (Pseudomonas aeruginosa [6]): 1.3 mg/kg
MIC (Klebsiella pneumoniae [1]): < 1 µg/mL
MIC50 (Serratia marcescens): 0.06 µg/mL (≈ 0.156 µM)
MIC90 (Serratia marcescens): > 64 µg/mL
MIC50 [8]: > 64 µg/mL
MIC90 [8]: > 64 µg/mL
MIC50 (Klebsiella pneumoniae [9]): 0.06 µg/mL (≈ 0.156 µM)
MIC90 (Klebsiella pneumoniae [9]): 32 µg/mL (≈ 83.4 µM)
MIC90 (Pseudomonas aeruginosa [2]): > 64 µg/mL
degraded at 100 h, 1 µM [10]: 50%
MIC50 (Pseudomonas aeruginosa [11]): 8 µg/mL (≈ 20.9 µM)
MIC90 (Pseudomonas aeruginosa [11]): > 64 µg/mL
MIC (Acinetobacter baumannii): 0.25 µg/mL (≈ 0.652 µM)
MIC50 (Klebsiella pneumoniae [12]): 0.06 µg/mL (≈ 0.156 µM)
MIC90 (Klebsiella pneumoniae [12]): 32 µg/mL (≈ 83.4 µM)
MIC50 (Pseudomonas aeruginosa [13]): 8 µg/mL (≈ 20.9 µM)
MIC90 (Pseudomonas aeruginosa [13]): > 64 µg/mL
MIC (Pseudomonas aeruginosa [3]): 0.5 µg/mL (≈ 1.3 µM)
MIC50 (Pseudomonas aeruginosa [14]): 8 µg/mL (≈ 20.9 µM)
MIC90 (Pseudomonas aeruginosa [14]): > 64 µg/mL
MIC50 (Escherichia coli [15]): 0.06 µg/mL (≈ 0.156 µM)
MIC90 (Escherichia coli [15]): 0.06 µg/mL (≈ 0.156 µM)
MIC50 (Escherichia coli [16]): 0.06 µg/mL (≈ 0.156 µM)
MIC90 (Escherichia coli [16]): 0.06 µg/mL (≈ 0.156 µM)
MIC50 (Citrobacter freundii): 0.06 µg/mL (≈ 0.156 µM)
MIC90 (Citrobacter freundii): 0.25 µg/mL (≈ 0.652 µM)
ED50 (Pseudomonas aeruginosa [4]): 1.04 mg/kg
MIC50 (Acinetobacter sp.): 1 µg/mL (≈ 2.61 µM)
MIC90 (Acinetobacter sp.): 32 µg/mL (≈ 83.4 µM)
MIC50 (Klebsiella pneumoniae [17]): 0.06 µg/mL (≈ 0.156 µM)
MIC90 (Klebsiella pneumoniae [17]): 32 µg/mL (≈ 83.4 µM)
MIC50 (Klebsiella aerogenes): 0.06 µg/mL (≈ 0.156 µM)
MIC90 (Klebsiella aerogenes): 0.25 µg/mL (≈ 0.652 µM)
MIC50 (Escherichia coli [18]): 0.06 µg/mL (≈ 0.156 µM)
MIC90 (Escherichia coli [18]): 0.06 µg/mL (≈ 0.156 µM)

SMILES: Cc1cc(Cn2c(-c3cc(=O)c(O)c[nH]3)nn(S(=O)(=O)[N-]C(=O)N3C[C@H](NC(=O)/C(=N\OC(C)(C)C(=O)[O-])c4csc(N)n4)C3=O)c2=O)no1.[Na+].[Na+]
MIC (Pseudomonas aeruginosa [3]): 2 µg/mL

SMILES: C[C@H]1[C@H](NC(=O)/C(=N\OC(C)(C)C(=O)[O-])c2csc(N)n2)C(=O)N1C(=O)[N-]S(=O)(=O)n1nc(-c2cc(=O)c(O)c[nH]2)n(C[C@@H](O)CO)c1=O.[Na+].[Na+]
MIC (Klebsiella pneumoniae [1]): 0.5 µg/mL
Stability [19]: Stable
MIC90 (Pseudomonas aeruginosa [2]): 0.5 µg/mL
degraded at 100 h, 1 µM [10]: 20%
ED50 (Pseudomonas aeruginosa [20]): 1.4 mg/kg
MIC (Acinetobacter baumannii): 2 µg/mL
MIC (Pseudomonas aeruginosa [3]): 0.25 µg/mL
fraction unbound at 1 µM [7]: 0.51

SMILES: CC(C)(O/N=C(\C(=O)N[C@H]1CN(C(=O)[N-]S(=O)(=O)n2nc(-c3cc(=O)c(O)c[nH]3)n(CCCO)c2=O)C1=O)c1csc(N)n1)C(=O)[O-].[Na+].[Na+]
MIC (Pseudomonas aeruginosa [3]): 0.25 µg/mL

Continued, values first:

MIC (Pseudomonas aeruginosa [3]): 0.5 µg/mL
SMILES: CC(C)(C)CCn1c(-c2cc(=O)c(O)c[nH]2)nn(S(=O)(=O)[N-]C(=O)N2C[C@H](NC(=O)/C(=N\OC(C)(C)C(=O)[O-])c3csc(N)n3)C2=O)c1=O.[Na+].[Na+]

fraction unbound [5]: 0.35
SMILES: C=CC1=C(C(=O)O)N2C(=O)[C@@H](NC(=O)/C(=N\OCC(=O)O)c3csc(N)n3)[C@H]2SC1 [CEFIXIME]

fraction unbound [5]: 0.75
SMILES: COCC1=C(C(=O)O)N2C(=O)[C@@H](NC(=O)/C(=N\OC)c3csc(N)n3)[C@H]2SC1 [CEFPODOXIME]
